Measured values from ChEMBL document CHEMBL1131523 (J Med Chem, 1998).
Peptide text beside a SMILES is read from it.

Columns and labels:
[1] = Pharmacokinetic parameter :volume apparent of distribution was reported; type: ADME, organism-based; conditions: in vivo
[2] = Pharmacokinetic parameter :drug bound to plasma was reported; type: ADME, cell-free
[3] = Pharmacokinetic parameter :half life in humans was reported; type: ADME, organism-based; conditions: human, in vivo; read-out: T1/2 beta (converted)
[4] = (§1) Partition coefficient (logD3.0); type: physicochemical; conditions: octanol/water, pH 3
[5] = compound was evaluated for reverse occurs for the rate constant(log K-1) at pH 1.0; type: ADME; conditions: buffer
How it was run: (§2)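 Transfer rate constants were measured in a triphasic water/octanol/water system (Kochi's flask). Compound in 40 mL of 0.06 mol L-1 phosphate buffer sat in compartment A, and 40 mL of the same buffer at the same pH sat in compartment B. 80 mL octanol was layered over both compartments.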

[6] = compound was evaluated for rate constant of transfer (log K1) at pH 1.0; type: ADME; how it was run: as §2
[7] = (§3) Partition coefficient (logD7.4); type: physicochemical; conditions: octanol/water, pH 7.4
How it was run: (§4)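 log D measured in n-octanol/aqueous phosphate buffer (0.02 mol L-1) by centrifugal partition chromatography in a multilayer coil separator–extractor at room temperature. UV detection was at the pH-dependent λmax. log D was computed from solute and solvent-front retention times, flow rate and column capacity. t0 came from K2Cr2O7 (pH > 4.5), CoCl2 (acidic pH) or biphenyl.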

[8] = compound was evaluated for rate constant of transfer (log K1) at pH 7.4; type: ADME; how it was run: as §2
[9] = compound was evaluated for reverse occurs for the rate constant(log K-1) at pH 7.4; type: ADME; conditions: buffer; how it was run: as §2
[10] = Partition coefficient (logD1.0); type: physicochemical; conditions: octanol/water, pH 1; how it was run: as §4
[11] = compound was evaluated for rate constant of transfer (log K1) at pH 3.0; type: ADME; how it was run: as §2
[12] = compound was evaluated for reverse occurs for the rate constant(log K-1) at pH 3.0; type: ADME; conditions: buffer; how it was run: as §2
[13] = compound was evaluated for saturable association constant (nKa) of isolated serum protein VLDL
[14] = compound was evaluated for saturable association constant (nKa) of isolated serum protein LDL
[15] = Partition coefficient (logD6.8); conditions: octanol/water, pH 6.8
[16] = Partition coefficient (logD1.5); conditions: octanol/water, pH 1.5
[17] = Partition coefficient (logD9.4); conditions: octanol/water, pH 9.4
[18] = as §1; conditions: octanol/water, pH 3
[19] = compound were evaluated for rate constant of transfer (log K1) at pH 7.4; type: ADME; how it was run: as §2
[20] = compound was evaluated for rate constant of transfer (log K1) at pH 8.8; type: ADME; how it was run: as §2
[21] = compound was evaluated for rate constant of transfer (log K1) at pH 4.6; type: ADME; how it was run: as §2
[22] = compound was evaluated for reverse occurs for the rate constant(log K-1) at pH 4.6; type: ADME; conditions: buffer; how it was run: as §2
[23] = Partition coefficient (logD4.6); type: physicochemical; conditions: octanol/water, pH 4.6; how it was run: as §4
[24] = compound was evaluated for reverse occurs for the rate constant(log K-1) at pH 8.8; type: ADME; conditions: buffer; how it was run: as §2
[25] = Lipophilicity parameter log Poct N; conditions: octanol/water
[26] = Lipophilicity parameter log Pdod N; type: physicochemical; conditions: dodecane/water
[27] = as §3; type: physicochemical; conditions: octanol/water, pH 7.4; remark: listed apart in the source
[28] = Partition coefficient between dodecane and water (logDdod7.4); type: physicochemical; conditions: pH 7.4

Row | Compound | Vd [1] | B [2] | logD ([4]; read-out: logD) | Log K1 [8] | Log K-1 [9] | also measured
1 | COc1ccc(CCN2CCC(Nc3nc4ccccc4n3Cc3ccc(F)cc3)CC2)cc1 [ASTEMIZOLE] | 48 L/kg | 96% | – | – | – | half-life [3]: 26 h
2 | CC(C)(C)c1ccc(C(O)CCCN2CCC(C(O)(c3ccccc3)c3ccccc3)CC2)cc1 (stereo unspecified) [TERFENADINE] | 2.9 L/kg | 98% | – | – | – | half-life [3]: 23 h
3 | CC(C)C[C@H](N)C(=O)N[C@@H](Cc1ccccc1)C(=O)O (H-Leu-Phe-OH) | – | – | – | -2.55 | -1.77 | –
4 | O=C(O)COCCN1CCN(C(c2ccccc2)c2ccc(Cl)cc2)CC1 (stereo unspecified) [CETIRIZINE] | – | – | – | – | – | nKa [13]: 289 M/M; nKa [14]: 2.21 M/M
5 | Cc1ccc(/C(=C\CN2CCCC2)c2cccc(/C=C/C(=O)O)n2)cc1 [ACRIVASTINE] | – | – | 0.86 | – | – | logD [15]: -0.03; logD [16]: -0.93; logD [17]: 0.24; logD [18]: -0.48
6 | CCOC(=O)N1CCC(=C2c3ccc(Cl)cc3CCc3cccnc32)CC1 [LORATADINE] | – | 97% | – | – | – | –
7 | CNCc1ccccc1 [N-BENZYLMETHYLAMINE] | – | – | 0.86 | -0.78 | -1.94 | –
8 | CN1CCCC(n2nc(Cc3ccc(Cl)cc3)c3ccccc3c2=O)CC1 (stereo unspecified) [AZELASTINE] | 14.5 L/kg | – | – | – | – | half-life [3]: 25 h
9 | c1ccncc1 [PYRIDINE] | – | – | – | -0.83 | -1.7 | –
10 | Oc1ccccc1 [PHENOL] | – | – | 1.54 | -0.68 | -2.5 | –
11 | N[C@@H](Cc1c[nH]c2ccccc12)C(=O)N[C@@H](Cc1ccc(O)cc1)C(=O)O (H-Trp-Tyr-OH) | – | – | -1.38 | -2.73 | -1.72 | –
12 | OCCOCCN1CCN(C(c2ccccc2)c2ccc(Cl)cc2)CC1 (stereo unspecified) [HYDROXYZINE] | 30.5 L/kg | – | – | – | – | logP [25]: 3.5; Log Pdod N [26]: 1.25; half-life [3]: 20 h; logD [27]: 3.1; logD [28]: 0.9

Second part, led by results:

Row | Vd [1] | B [2] | logD ([4]; read-out: logD) | Log K1 [8] | Log K-1 [9] | Compound | also measured
13 | 5.9 L/kg | 72% | – | – | – | CN(C)CCC(c1ccc(Cl)cc1)c1ccccn1 (stereo unspecified) [CHLORPHENIRAMINE] | –
14 | 8.7 L/kg | 90% | – | – | – | Cc1ccc(/C(=C\CN2CCCC2)c2ccccn2)cc1 [TRIPROLIDINE] | half-life [3]: 30 h
15 | – | 98% | – | – | – | CN(C)CCOC(c1ccccc1)c1ccccc1 [DIPHENHYDRAMINE] | –
16 | – | 65% | – | – | – | CC(C)(C(=O)O)c1ccc(C(O)CCCN2CCC(C(O)(c3ccccc3)c3ccccc3)CC2)cc1 (stereo unspecified) [FEXOFENADINE] | –
17 | – | – | 0.07 | – | – | COC1=C(C(=O)Nc2ccccn2)N(C)S(=O)(=O)c2ccccc21 | Log K-1 [5]: -1.69; Log K1 [6]: -1.32
18 | – | – | 1.43 | -1.53 | -1.75 | CN1C(C(=O)Nc2ccccn2)=C(O)c2ccccc2S1(=O)=O [PIROXICAM] | logD [7]: -0.08; logD [10]: 0.63; Log K-1 [5]: -1.93; Log K1 [6]: -1; Log K1 [11]: -0.69; Log K-1 [12]: -2.42
19 | – | – | -1.02 | – | -1.57 | N[C@@H](Cc1ccccc1)C(=O)N[C@@H](Cc1ccccc1)C(=O)O (H-Phe-Phe-OH) | Log K1 [19]: -2.29
20 | – | – | -0.52 | -1.94 | -1.74 | N[C@@H](Cc1c[nH]c2ccccc12)C(=O)N[C@@H](Cc1ccccc1)C(=O)O (H-Trp-Phe-OH) | –
21 | – | – | 0.14 | -1.22 | -1.73 | CN(C(=O)C1=C(O)c2ccccc2S(=O)(=O)N1C)c1ccccn1 | logD [4]: 0.14; logD [10]: -0.12; Log K-1 [5]: -1.69; Log K1 [6]: -1.51; Log K1 [11]: -1.19; Log K-1 [12]: -1.63
22 | – | – | 1.03 | – | – | CC(CCc1ccccc1)NCC(O)c1ccc(O)c(C(N)=O)c1 (stereo unspecified) [LABETALOL] | Log K1 [20]: -0.89; Log K1 [21]: -2.07; Log K-1 [22]: -1.58; logD [23]: -0.8; Log K-1 [24]: -2.22
23 | 10 L/kg | 72% | – | – | – | CN(C)CCC(c1ccc(Br)cc1)c1ccccn1 (stereo unspecified) [BROMPHENIRAMINE] | half-life [3]: 24.9 h
24 | 2.4 L/kg | 98% | – | – | – | CC(C)(C(=O)O)c1ccc(C(=O)CCCN2CCC(OC(c3ccccc3)c3ccccc3)CC2)cc1 [CAREBASTINE] | half-life [3]: 16 h
